# ChEMBL document CHEMBL1687749, “Beijing genotype of Mycobacterium tuberculosis is significantly associated with high-level fluoroquinolone resistance in Vietnam” (2009)
# How the values were obtained:
# Assay type in all cases: functional
# [1] = system: Mycobacterium tuberculosis; test: Antimycobacterial activity against mixture of fluoroquinolone-resistant and sensitive Mycobacterium tuberculosis Beijing genotype isolates carrying heteropeaks upon sequencing at mutation site and harboring gyrA D94G and D94A mutant genes
# How it was run: (§1)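 Ofloxacin MIC was determined on isolates from the first 65 FQ-resistant clinical isolates, screened by the WHO 1% proportion method on Lowenstein-Jensen medium with ofloxacin at 2 μg/ml. Beijing genotype was assigned by spoligotyping.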
# [2] = system: Mycobacterium tuberculosis; test: Antimycobacterial activity against mixture of fluoroquinolone-resistant and sensitive Mycobacterium tuberculosis Beijing genotype isolates carrying heteropeaks upon sequencing at mutation site and harboring gyrB A90V and D500A mutant genes; how it was run: as §1
# [3] = system: Mycobacterium tuberculosis; test: Antimycobacterial activity against fluoroquinolone-resistant Mycobacterium tuberculosis Beijing genotype isolates without carrying multiple mutation and harboring gyrB D540D mutant gene
# How it was run: (§2)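 Ofloxacin MIC was determined on the first 65 FQ-resistant clinical isolates, and 64 regrew on subculture. Resistance was defined by the WHO 1% proportion method on Lowenstein-Jensen medium with ofloxacin at 2 μg/ml. Mutations were assigned by gyrA/gyrB sequencing and Beijing genotype by spoligotyping. The value is the median MIC per mutation, excluding isolates with multiple mutations or sequencing heteropeaks.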
# [4] = system: Mycobacterium tuberculosis; test: Antimycobacterial activity against mixture of fluoroquinolone-resistant and sensitive Mycobacterium tuberculosis Beijing genotype isolates carrying heteropeaks upon sequencing at mutation site and harboring gyrA A90V and D94G mutant genes; how it was run: as §1
# [5] = system: Mycobacterium tuberculosis; test: Antimycobacterial activity against mixture of fluoroquinolone-resistant and sensitive Mycobacterium tuberculosis Beijing genotype isolates carrying heteropeaks upon sequencing at mutation site and harboring gyrB D540D mutant gene; how it was run: as §1
# [6] = system: Mycobacterium tuberculosis; test: Antimycobacterial activity against mixture of fluoroquinolone-resistant and sensitive Mycobacterium tuberculosis Beijing genotype isolates carrying heteropeaks upon sequencing at mutation site and harboring gyrA G88A mutant gene; how it was run: as §1
# [7] = system: Mycobacterium tuberculosis; test: Antimycobacterial activity against mixture of fluoroquinolone-resistant and sensitive Mycobacterium tuberculosis Beijing genotype isolates carrying heteropeaks upon sequencing at mutation site and harboring gyrA D94A mutant gene; how it was run: as §1
# [8] = system: Mycobacterium tuberculosis; test: Antimycobacterial activity against fluoroquinolone-resistant Mycobacterium tuberculosis Beijing genotype isolates without carrying multiple mutation and harboring gyrA D94Y mutant gene; how it was run: as §2
# [9] = system: Mycobacterium tuberculosis; test: Antimycobacterial activity against fluoroquinolone-resistant Mycobacterium tuberculosis Beijing genotype isolates without carrying mutation; how it was run: as §2
# [10] = system: Mycobacterium tuberculosis; test: Antimycobacterial activity against fluoroquinolone-resistant Mycobacterium tuberculosis Beijing genotype isolates without carrying multiple mutation and harboring gyrA A90V mutant gene; how it was run: as §2
# [11] = system: Mycobacterium tuberculosis; test: Antimycobacterial activity against mixture of fluoroquinolone-resistant and sensitive Mycobacterium tuberculosis Beijing genotype isolates carrying heteropeaks upon sequencing at mutation site and harboring gyrA A90V and D94A mutant genes; how it was run: as §1
# [12] = system: Mycobacterium tuberculosis; test: Antimycobacterial activity against mixture of fluoroquinolone-resistant and sensitive Mycobacterium tuberculosis Beijing genotype isolates carrying heteropeaks upon sequencing; how it was run: as §1
# [13] = system: Mycobacterium tuberculosis; test: Antimycobacterial activity against fluoroquinolone-resistant Mycobacterium tuberculosis Beijing genotype isolates without carrying multiple mutation and harboring gyrB A90V and T539P mutant genes
# [14] = system: Mycobacterium tuberculosis; test: Antimycobacterial activity against fluoroquinolone-resistant Mycobacterium tuberculosis Beijing genotype isolates without carrying multiple mutation and harboring gyrA D94G mutant gene; how it was run: as §2
# [15] = system: Mycobacterium tuberculosis; test: Antimycobacterial activity against mixture of fluoroquinolone-resistant and sensitive Mycobacterium tuberculosis Beijing genotype isolates carrying heteropeaks upon sequencing at mutation site and harboring gyrA D94Y mutant gene; how it was run: as §1
# [16] = system: Mycobacterium tuberculosis; test: Antimycobacterial activity against mixture of fluoroquinolone-resistant and sensitive Mycobacterium tuberculosis Beijing genotype isolates carrying heteropeaks upon sequencing at mutation site and harboring gyrA D94G mutant gene; how it was run: as §1
# [17] = system: Mycobacterium tuberculosis; test: Antimycobacterial activity against mixture of fluoroquinolone-resistant and sensitive Mycobacterium tuberculosis Beijing genotype isolates carrying heteropeaks upon sequencing at mutation site and harboring gyrB D500N mutant gene; how it was run: as §1
# [18] = system: Mycobacterium tuberculosis; test: Antimycobacterial activity against fluoroquinolone-resistant Mycobacterium tuberculosis Beijing genotype isolates without carrying multiple mutation and harboring gyrA D94A mutant gene; how it was run: as §2
# [19] = system: Mycobacterium tuberculosis; test: Antimycobacterial activity against fluoroquinolone-resistant Mycobacterium tuberculosis Beijing genotype isolates without carrying multiple mutation and harboring gyrA D94N mutant gene; how it was run: as §2
# [20] = system: Mycobacterium tuberculosis; test: Antimycobacterial activity against mixture of fluoroquinolone-resistant and sensitive Mycobacterium tuberculosis Beijing genotype isolates carrying heteropeaks upon sequencing at mutation site and harboring gyrA A90V mutant gene; how it was run: as §1
# [21] = system: Mycobacterium tuberculosis; test: Antimycobacterial activity against fluoroquinolone-resistant Mycobacterium tuberculosis Beijing genotype isolates without carrying multiple mutation and harboring gyrB D500N mutant gene; how it was run: as §2
# [22] = system: Mycobacterium tuberculosis; test: Antimycobacterial activity against mixture of fluoroquinolone-resistant and sensitive Mycobacterium tuberculosis Beijing genotype isolates carrying heteropeaks upon sequencing at mutation site and harboring gyrB A90V and T539P mutant genes; how it was run: as §1
# [23] = system: Mycobacterium tuberculosis; test: Antimycobacterial activity against mixture of fluoroquinolone-resistant and sensitive Mycobacterium tuberculosis Beijing genotype isolates carrying heteropeaks upon sequencing at mutation site and harboring gyrA D94N mutant gene; how it was run: as §1
smiles,measurement,setting,value
CC1COc2c(N3CCN(C)CC3)c(F)cc3c(=O)c(C(=O)O)cn1c23 (stereo not drawn) [OFLOXACIN],MIC,[1],12 µg/mL
same,MIC,[2],8 µg/mL
same,MIC,[3],12 µg/mL
same,MIC,[4],12 µg/mL
same,MIC,[5],12 µg/mL
same,MIC,[6],12 µg/mL
same,MIC,[7],8 µg/mL
same,MIC,[8],12 µg/mL
same,MIC,[9],4 µg/mL
same,MIC,[10],8 µg/mL
same,MIC,[11],8 µg/mL
same,MIC,[12],4 µg/mL
same,MIC,[13],>12 µg/mL
same,MIC,[14],12 µg/mL
same,MIC,[15],>12 µg/mL
same,MIC,[16],12 µg/mL
same,MIC,[17],4 µg/mL
same,MIC,[18],8 µg/mL
same,MIC,[19],12 µg/mL
same,MIC,[20],8 µg/mL
same,MIC,[21],>4 µg/mL
same,MIC,[22],>12 µg/mL
same,MIC,[23],12 µg/mL
